Screening data from PubChem BioAssay.
Most compounds without a hit are left out; they make up all but 12% or so of the library.
Rad51 HR inh – human RAD51 strand exchange inhibitors, primary screen, biochemical, fluorescence; hRad51 DNA strand exchange, fluorescence dequenching; 200,000 compounds, 0.085% hits; AID 1385, 2008; inhibition, % at 10 µM;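 active = inhibition above 40% at the single screening dose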
Target sequence (Q06609 whole entry, looked up): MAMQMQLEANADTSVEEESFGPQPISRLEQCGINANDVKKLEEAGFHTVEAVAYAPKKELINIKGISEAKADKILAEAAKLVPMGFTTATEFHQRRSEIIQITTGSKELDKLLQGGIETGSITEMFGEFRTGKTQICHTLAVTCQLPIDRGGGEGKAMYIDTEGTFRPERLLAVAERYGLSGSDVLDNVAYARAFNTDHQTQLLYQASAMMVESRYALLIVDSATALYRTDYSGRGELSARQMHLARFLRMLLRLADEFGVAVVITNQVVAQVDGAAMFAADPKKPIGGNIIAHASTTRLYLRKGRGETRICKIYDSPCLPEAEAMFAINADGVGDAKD
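System: human Rad51 nucleoprotein filaments preassembled on unlabelled ssDNA. Reagent: labelled 47-mer dsDNA for strand exchange. Schedule: 30-min compound preincubation and 15-min exchange, both room temperature. Measured by: FRET fluorescence dequenching, excitation 485 nm, emission 520 nm. Read-out: Fluorescence-based percent inhibition, control- and blank-normalised. Benchmarks: plate controls and plate blanks.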
PKD1 kinase inh – inhibitors of human PKD1 kinase, biochemical, fluorescence polarization; Serine/threonine-protein kinase D1 (Homo sapiens), Q15139; PKD1 kinase fluorescence polarization assay; inhibition, % (concentration not given with the values); 200,000 compounds, 0.056% hits; AID 797, 2007
Arbovirus anti – antivirals against arbovirus infection, primary screen, cell-based, full library, 10K replicate subset; arbovirus infection cell-based antiviral screen; inhibition, % at 10 µM; 200,000 compounds, 0.37% hits; AID 1251, 2008; in the data active = inhibition above about 30%
L major viab – Leishmania major promastigote growth inhibition, primary screen. AID 1063, 2008. Leishmania major promastigotes, resazurin fluorescence viability. inhibition, % at 10 µM. 200,000 compounds, 9% hits;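 note: promastigotes grown with compound for 44 hours at 28 °C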
CHOP inh – inhibitors of CHOP promoter induction, primary screen, cell-based, unfolded protein response, luciferase reporter; CHO-K1 CHOP-promoter luciferase, tunicamycin-induced, 15-18 h; inhibition, % at 10 µM; 220,000 compounds, 3.8% hits; AID 2732, 2010;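 active = compounds that reduced the stress-induced luciferase reporter signal by more than about 70% of percent inhibition, limit read from the data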
Wee1 degr inh – Wee1 degradation inhibitors, primary screen, cell-based, HeLa, Wee1K328M-luciferase, luminescence; 220,000 compounds, 1.2% hits; reporter increase, % at 5 µM; HeLa Luc-Wee1K328M stability; 100% = proteasome inhibitor MG132 effect; AID 1321, 2008; Wee1-like protein kinase (Homo sapiens), P30291;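 active = activation above the mean of all tested compounds plus 3 SD, set per screening run, cut at about 8.8% in these data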;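 note: cells exposed to compound for 20 h before luminescence read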
Numbers stand for hits; 0 = inactive; - = no result given. Cut-off read from the data, not from the text of the source, unless noted: active = inhibition above about 50%; inactive = the rest.

SMILES | Rad51 HR inh | PKD1 kinase inh | Arbovirus anti | L major viab | CHOP inh | Wee1 degr inh
COc1ccc(Cc2[nH]n3c(=O)cc(C(C)C)nc3c2-c2ccccc2)cc1 | 0 | 0 | 0 | 97.1 | 0 | 0
COc1ccc(CNCC(O)(c2ccc(F)cc2)c2ccc(F)cc2)cc1 | 0 | 0 | 0 | 0 | 0 | 0
O=S(=O)(/C=C/c1ccccc1)N1CCN(Cc2ccc3c(c2)OCO3)CC1 | 0 | 0 | 0 | 85 | 0 | 0
COc1ccc2[nH]c(=O)c(CNc3cccc(C)c3)cc2c1 | 0 | 0 | 0 | 0 | 73 | 0
CN1C(=O)C2(OCC(COc3ccc(Cl)cc3)O2)c2ccccc21 (configuration not stated) | 0 | 0 | 0 | 0 | 81 | 0
O=C(COc1ccccc1-c1ccccc1)N/N=C/c1cccc2ccccc12 | 0 | 0 | 0 | 0 | 0 | 0
Cc1ccccc1NC(=O)C(C)O/N=C/c1cccc([N+](=O)[O-])c1 (configuration not stated) | 0 | 0 | 0 | 66 | 0 | 0
Cc1cccc(NCC(=O)N/N=C/c2cccc(Br)c2)c1 | 0 | 0 | 0 | 0 | 84 | 0
CCN(CC(=O)Nc1ccc(C)c(F)c1)CC(=O)NC(C)(C)C | - | 0 | 0 | 0 | 0 | 0
O=[N+]([O-])c1cc(C(F)(F)F)ccc1N1CCN(S(=O)(=O)c2ccc3c(c2)CCCC3)CC1 | 0 | 0 | 0 | 66.5 | 0 | 0
CN(Cc1nc(-c2ccccc2)no1)C1CCOCC1 | - | - | - | - | 0 | 0
Cc1cc(-c2csc(NC(=O)c3ccc(C#N)cc3)n2)c(C)n1Cc1ccco1 | 0 | 0 | 0 | 51 | 0 | 0
COc1ccc(NC(=O)/C(C#N)=C/c2c(C)nn(-c3ccc(F)cc3)c2Cl)cc1Cl | 0 | 0 | 0 | 95.6 | 0 | 0
Cc1cc(C)n(Cc2cc(C(=O)O)c3ccccc3n2)n1 | 0 | 0 | 0 | 0 | 0 | 0
CCn1ccnc1[C@@H]1C[C@H]2CN(c3ccccc3OC)C(=O)[C@]23CCCN13 | 0 | 0 | 0 | 0 | 0 | 0
NS(=O)(=O)c1ccc(CCNS(=O)(=O)c2cccc(C(=O)O)c2)cc1 | 0 | - | - | - | 0 | 0
CCOc1cc(NC(=S)Nc2ccccc2OC)c(OCC)cc1NC(=O)c1ccccc1C | 0 | 0 | 0 | 97 | 0 | 0
Cc1cccc2cc(C#N)c(NCCNS(=O)(=O)c3ccccc3)nc12 | 0 | 0 | 0 | 0 | 0 | 0
O=C(CN1C(=O)NC2(CCCCCCC2)C1=O)N1CCc2ccccc2C1 | 0 | 0 | 0 | 68 | 0 | 0
COc1ccccc1/C=C/C1(C(=O)NC2CCCC2)CC(=O)N1c1ccccc1 (configuration not stated) | 0 | - | - | - | 0 | 0
Cc1nc2ccccn2c1C(=O)OCC#N | 0 | 0 | 0 | 0 | 0 | 0
COc1ccc(N2CCN(C(=O)CN3CCN(c4nc(-c5ccc(F)cc5)cs4)CC3)CC2)cc1 | 0 | 0 | 0 | 0 | 80 | 0
O=C(COC(=O)c1ccc[n+]([O-])c1)Nc1c(Br)cc([N+](=O)[O-])cc1Br | 0 | 0 | 0 | 61 | 0 | 0
COc1nc(NCCc2ccc(OC)c(OC)c2)nc(OC)n1 | 0 | 0 | 0 | 0 | 0 | 0
Clc1cccc(-c2nc(NCc3cccnc3)c3ccccc3n2)c1 | 0 | 0 | 0 | 86.5 | 0 | 0
SMILES | Rad51 HR inh | PKD1 kinase inh | Arbovirus anti | L major viab | CHOP inh | Wee1 degr inh
Cc1cc(N2CCN(C)CC2)nc2ccc(NC(=S)NCCCN3CCN(C)CC3)cc12 | 0 | 0 | 0 | 0 | 0 | 0
O=C(Nc1ccc(Cl)cc1)c1cc2c(cc1O)[nH]c1ccccc12 | - | - | - | - | 77 | 0
N#C/C(=C1/C(=O)Nc2ccc(Br)cc21)c1ccccn1 | 0 | 0 | 0 | 0 | 0 | 0
Cc1cccc(N2CCN(C(=O)Cn3cccc3C(=O)c3ccccc3)CC2)c1C | 0 | 0 | 0 | 0 | 71 | 0
Cc1cccc(-c2cc3nc4c(c(N5CCC6(CC5)OCCO6)n3n2)CCCC4)c1 | - | 0 | - | 64.8 | - | 0
c1ccc(-c2csc(Nc3ncccn3)n2)cc1 | 0 | 0 | 0 | 0 | 0 | 0
Cc1ccc(NC(=S)N(CCN(C)C)Cc2cc3cc(C)cc(C)c3[nH]c2=O)cc1 | - | 0 | 0 | 79.2 | 0 | 0
Cc1cccc(N2C(=O)/C(=C/c3cccnc3)SC2=S)c1 | - | - | - | - | 0 | 0
CN(C(=O)c1cc(-n2cnnc2)ccc1Cl)c1ccccc1 | - | 0 | 0 | 0 | 0 | 0
CC1(C)CC(=O)c2cc(OCC(=O)O)ccc2O1 | 0 | 0 | 0 | 0 | 0 | 0
CC(C)Oc1ccc(/C=N/NC(N)=S)cc1 | 0 | 0 | 0 | 0 | 0 | 0
Cc1ccc(S(=O)(=O)N2CCN(C(=O)CC(C)(C)C)CC2)cc1 | 0 | 0 | 0 | 0 | 0 | 9.8
CCc1cc(=O)oc2cc(OC(C)=O)cc(OC(C)=O)c12 | 0 | 0 | 0 | 56 | 0 | 0
COC(=O)c1c(NC(=S)Nc2ccccc2Cl)sc(C)c1C | 0 | 0 | 0 | 0 | 89 | 0
Cc1nn(Cc2ccc(Cl)cc2Cl)c(Cl)c1/C=C/C(=O)OCC(=O)NCC(F)(F)F | 0 | 0 | 0 | 0 | 77 | 0
O=C(CSc1cccc(C(F)(F)F)c1)Nc1cc(S(=O)(=O)N2CCCC2)ccc1Cl | 0 | 0 | 0 | 55.0 | 0 | 0
COCCCNC(=O)/C(C#N)=C/c1ccc(F)cc1 | 0 | 0 | 0 | 0 | 0 | 0
Nc1c(C(=O)O)sc2nc(-c3ccccc3)cc(-c3ccc(F)cc3)c12 | 0 | - | - | - | 0 | 0
CCN(CC)c1ccc(Nc2nc(N3CCOCC3)c3ccccc3n2)cc1 | 0 | 0 | 0 | 96.7 | 73.8 | 0
FC(F)Sc1ccc(NC(=S)NC(c2ccccc2)c2ccccc2)cc1 | 0 | 0 | 0 | 56 | 0 | 0
COc1ccc(-c2nc(=S)[nH][nH]2)cc1 | 0 | 0 | 0 | 0 | 0 | 0
Cc1ccc(S(=O)(=O)N2CCN(C3CCC(c4ccccc4)CC3)CC2)cc1 (configuration not stated) | - | 0 | 0 | 95.7 | 0 | 0
O=C1N(c2ccccc2)C[C@@H]2C[C@@H](c3cc4ccccc4o3)N3CCC[C@@]123 | 0 | 0 | 0 | 0 | 103 | 0
Cc1ccc(CNc2nc(N)c([N+](=O)[O-])c(NCc3ccccc3)n2)cc1 | 0 | 0 | 0 | 69.5 | 0 | 0
Cc1ccc(C(=O)/C=C/c2ccccc2[N+](=O)[O-])cc1 | 0 | 0 | 0 | 0 | 0 | 0
